According to ChEMBL document CHEMBL3826882, “Discovery of 1-((2R,4aR,6R,7R,7aR)-2-Isopropoxy-2-oxidodihydro-4H,6H-spiro[furo[3,2-d][1,3,2]dioxaphosphinine-7,2'-oxetan]-6-yl)pyrimidine-2,4(1H,3H)-dione (JNJ-54257099), a 3'-5'-Cyclic Phosphate Ester Prodrug of 2'-Deoxy-2'-Spirooxetane Uridine Triphosphate Useful for HCV Inhibition” (J Med Chem, 2016):
One block for each compound: values may come before it.

Columns and labels:
Hepatocyte [1] = test: Prodrug conversion in mouse primary hepatocytes assessed as 2'-deoxy-2'-spirooxetane uridine triphosphate level per million cells at 2 uM after 24 hrs using radiolabelled compound by LC-MS/MS analysis; format: ADME, cell-based
Summary of the method: (§1)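 Study A: fresh primary hepatocyte cultures from mouse, rat, dog and human incubated with tritiated prodrug at 2 or 62.5 µM for 4 or 24 h. Triphosphate in cell lysates reported as pmol/million hepatocytes. Duplicate or single measurements.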

Hepatocyte [2] = test: Prodrug conversion in mouse primary hepatocytes assessed as 2'-deoxy-2'-spirooxetane uridine triphosphate level per million cells at 62.5 uM after 4 hrs using radiolabelled compound by LC-MS/MS analysis; format: ADME, cell-based; summary of the method: as §1
Hepatocyte [3] = test: Prodrug conversion in rat primary hepatocytes assessed as 2'-deoxy-2'-spirooxetane uridine triphosphate level per million cells at 62.5 uM after 24 hrs using radiolabelled compound by LC-MS/MS analysis; format: ADME, cell-based; summary of the method: as §1
[4] = Prodrug conversion in dog primary hepatocytes assessed as 2'-deoxy-2'-spirooxetane uridine triphosphate level per million cells at 62.5 uM after 24 hrs using radiolabelled compound by LC-MS/MS analysis; format: ADME, cell-based, Canis lupus familiaris, Hepatocyte; summary of the method: as §1
Hepatocyte [5] = test: Stability in rat primary hepatocyte supernatant assessed as parent compound level at 2 uM after 4 to 24 hrs using radiolabeled compound by HPLC analysis; format: ADME, cell-based; details: hepatocytes
Hepatocyte [6] = test: Stability in human primary hepatocyte supernatant assessed as parent compound level at 2 uM after 4 to 24 hrs using radiolabeled compound by HPLC analysis; format: ADME, cell-based; details: hepatocytes
Hepatocyte [7] = test: Drug metabolism in rat primary hepatocyte supernatant assessed as 1-((4R,5R,7R,8R)-8-hydroxy-7-(hydroxymethyl)-1,6-dioxaspiro[3.4]octan-5-yl)pyrimidine-2,4(1H,3H)-dione formation at 2 to 62.5 uM after 4 to 24 hrs using radiolabeled compound by HPLC analysis; format: ADME, cell-based; details: hepatocytes
Summary of the method: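 Fresh primary hepatocyte cultures incubated with tritiated prodrug (5'-[3H]) at 2 and 62.5 µM for 4 and 24 h. Supernatants taken after protein precipitation and profiled by HPLC with radioactivity detection. Cell lysates profiled for metabolites by radio-LC. Cyclic monophosphate also measured by LC/MS/MS.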

[8] = Drug metabolism in dog primary hepatocytes assessed as 1-[(4aR,6R,7R,7aR)-2-hydroxy-2-oxidodihydro-4H-spiro[furo[3,2-d][1,3,2]dioxaphosphinine-7,2'-oxetan]-6-yl]pyrimidine-2,4(1H,3H)-dione formation at 2 to 62.5 uM after 4 hrs using radiolabelled compound by LC-MS/MS analysis; format: ADME, cell-based, Canis lupus familiaris, Hepatocyte
Summary of the method: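 Study A: primary cultured hepatocytes (mouse, rat, dog, human) incubated with 2 or 62.5 µM 5'-[3H]-labelled prodrug for 4 and 24 h. Cell lysates were analysed for triphosphate. Supernatants were protein-precipitated and profiled by HPLC with radioactivity detection. Cyclic monophosphate was also assessed by LC/MS/MS.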

Hepatitis C virus = test: Antiviral activity against HCV genotype 3a infected in homozygous cDNA-uPA chimeric SCID mouse bearing humanized hepatocytes assessed as change in HCV RNA level in serum at 100 mg/kg, po bid administered through gavage for 7 days by RT-PCR method; format: functional, Hepacivirus hominis, Hepatocyte
Summary of the method: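 Male chimeric SCID cDNA-uPA+/+ mice with human hepatocyte liver (≥70% replacement by blood human albumin) and serum HCV RNA >1.0×10^6 copies/mL the week before dosing. Oral gavage for 7 days in 20% HP-β-CD, 50-200 mg/kg QD or BID. Serum sampled pre-dose on days 1, 2, 3, 5 and 7. Real-time PCR; mean change in log10 copies/mL, day 7 vs day 1 pre-dose.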

[9] = Prodrug conversion in dog cryopreserved hepatocytes assessed as 2'-deoxy-2'-spirooxetane uridine triphosphate level per million cells at 10 uM after 2 hrs by LC-MS/MS analysis; format: ADME, cell-based, Canis lupus familiaris, Hepatocyte
Summary of the method: (§2)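 Plated cryopreserved hepatocytes (study B) incubated with 10 µM unlabeled prodrug for 2, 8 or 24 h. Triphosphate measured in cell lysates and expressed as pmol/million hepatocytes. Quantification limit 2 ng/10^6 cells.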

[10] = Prodrug conversion in dog cryopreserved hepatocytes assessed as 2'-deoxy-2'-spirooxetane uridine triphosphate level per million cells at 10 uM after 8 hrs by LC-MS/MS analysis; format: ADME, cell-based, Canis lupus familiaris, Hepatocyte; summary of the method: as §2
[11] = Prodrug conversion in dog cryopreserved hepatocytes assessed as 2'-deoxy-2'-spirooxetane uridine triphosphate level per million cells at 10 uM after 24 hrs by LC-MS/MS analysis; format: ADME, cell-based, Canis lupus familiaris, Hepatocyte; summary of the method: as §2
Hepatocyte [12] = test: Prodrug conversion in human cryopreserved hepatocytes assessed as 2'-deoxy-2'-spirooxetane uridine triphosphate level per million cells at 10 uM after 2 hrs by LC-MS/MS analysis; format: ADME, cell-based; summary of the method: as §2
Hepatocyte [13] = test: Drug level in human hepatocytes in presence of CYP3A4 inhibitor ritonavir by LC-MS/MS analysis; format: ADME, cell-based
Hepatocyte [14] = test: Drug metabolism in human hepatocytes assessed as ((4R,5R,7R,8R)-5-(2,4-dioxo-3,4-dihydropyrimidin-1(2H)-yl)-8-hydroxy-1,6-dioxaspiro[3.4]octan-7-yl)methyl dihydrogen phosphate formation in presence of CYP2C8 and CYP2C9 inhibitor montelukast by LC-MS/MS analysis; format: ADME, cell-based
Hepatocyte [15] = test: Prodrug conversion in human hepatocytes assessed as 2'-deoxy-2'-spirooxetane uridine triphosphate formation in presence of CYP2C8 and CYP2C9 inhibitor montelukast by LC-MS/MS analysis; format: ADME, cell-based
Hepatocyte [16] = test: Drug metabolism in human hepatocytes assessed as ((4R,5R,7R,8R)-5-(2,4-dioxo-3,4-dihydropyrimidin-1(2H)-yl)-8-hydroxy-1,6-dioxaspiro[3.4]octan-7-yl)methyl dihydrogen phosphate formation in presence of PDE5 inhibitor sildenafil by LC-MS/MS analysis; format: ADME, cell-based
Hepatocyte [17] = test: Drug metabolism in human hepatocytes assessed as ((4R,5R,7R,8R)-5-(2,4-dioxo-3,4-dihydropyrimidin-1(2H)-yl)-8-hydroxy-1,6-dioxaspiro[3.4]octan-7-yl)methyl dihydrogen phosphate formation in presence of pan-PDE inhibitor ibudilast by LC-MS/MS analysis; format: ADME, cell-based
[18] = AUC (0 to last) in mouse plasma at 50 mg/kg, po; format: ADME, organism-based; parameters: dose 50 mg/kg, route oral, time 0 - last
Summary of the method: (§3)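 Oral dose 50 mg/kg, formulated in 20% HP-β-cyclodextrin. Prodrug and triphosphate were measured in plasma and liver (ng/mL or ng/g). Parameters derived were Cmax, tmax, AUC0-last, AUC0-inf and t1/2. Some prodrug data come from two independent studies.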

Liver [19] = test: AUC (0 to last) in mouse liver assessed as 2'-deoxy-2'-spirooxetane uridine triphosphate at 50 mg/kg, po; format: ADME, organism-based; details: in vivo; summary of the method: as §3
Liver [20] = test: Half life in mouse liver assessed as 2'-deoxy-2'-spirooxetane uridine triphosphate at 50 mg/kg, po; format: ADME, organism-based; details: in vivo
Summary of the method: (§4)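 Single oral dose of 50 mg/kg in 20% HP-β-cyclodextrin. Prodrug and triphosphate measured in plasma and liver over time (tlast 6–30 h). Half-life, Cmax, tmax and AUC0-last derived; liver/plasma ratio taken from AUC0-last. Prodrug data pooled from two independent studies.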

[21] = Ratio of AUC (0 to last) in rat liver to AUC (0 to last) in rat plasma; format: ADME; summary of the method: as §4
[22] = Half life in dog plasma at 50 mg/kg, po; format: ADME, organism-based, Canis lupus familiaris; summary of the method: as §4
Liver [23] = test: AUC (0 to last) in dog liver at 50 mg/kg, po; format: ADME, organism-based, Canis lupus familiaris; details: in vivo; summary of the method: as §3
Liver [24] = test: Tlast in dog liver assessed as 2'-deoxy-2'-spirooxetane uridine triphosphate at 50 mg/kg, po; format: ADME, organism-based, Canis lupus familiaris; details: in vivo
Summary of the method: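 Single oral dose of 50 mg/kg formulated in 20% HP-β-cyclodextrin. Prodrug and its triphosphate were measured in plasma and liver (ng/mL or ng/g) over time, and Cmax, tmax, AUC, tlast and t1/2 were derived. For some analytes, data from two independent studies are reported.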

Drug metabolism (Hepatocyte [1]): 0.049 pmol | Drug metabolism (Hepatocyte [2]): 0.12 pmol | Drug metabolism (Hepatocyte [3]): 0.39 pmol | Drug metabolism [4]: 0.11 pmol | Stability (Hepatocyte [5]): Stable | Stability (Hepatocyte [6]): Stable | Drug metabolism (Hepatocyte [7]): metabolite_detected | Drug metabolism [8]: metabolite_detected
SMILES: [3H]C1O[P@](=O)(OC(C)C)O[C@@H]2[C@@H]1O[C@@H](n1ccc(=O)[nH]c1=O)[C@@]21CCO1 (stereo not given in full)

SMILES: CC(C)O[P@@]1(=O)OC[C@H]2O[C@@H](n3ccc(=O)[nH]c3=O)[C@@]3(CCO3)[C@@H]2O1
Activity (Hepatitis C virus): -1.08 | Drug metabolism [9]: < 2 ng | Drug metabolism [10]: 0.004 pmol | Drug metabolism [11]: < 2 ng | Drug metabolism (Hepatocyte [12]): 0.087 pmol | Drug uptake (Hepatocyte [13]): Active | Drug metabolism (Hepatocyte [14]): metabolite_detected | Drug metabolism (Hepatocyte [15]): metabolite_detected | Drug metabolism (Hepatocyte [16]): metabolite_notdetected | Drug metabolism (Hepatocyte [17]): metabolite_detected | AUC(0-t) [18]: 2560 ng·h/mL | AUClast (Liver [19]): 126982 ng·h/g | t1/2 (Liver [20]): 3.9 h | Kp [21]: 0.34 | half-life [22]: 7.3 h | AUClast (Liver [23]): 35596 ng·h/g | Tlast (Liver [24]): 24 h
